Common to all, as to assay type: cell-based
For experiment [1], the target named is T1, Adenosine receptor A2a (Homo sapiens, UniProt P29274). Description: Displacement of [3H]ZM241385 from human adenosine A2A receptor expressed in human HeLa cells at 10 uM after 30 mins by beta scintillation counting. An outline of the steps: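 Single-point screen at 10 µM on HeLa-A2A membranes (10 µg protein), Tris/EDTA/MgCl2 buffer with adenosine deaminase, pH 7.4. 3 nM [3H]ZM241385, 30 min at 25 °C, in duplicate. Nonspecific binding with 50 µM NECA. Percent inhibition.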
T1 sequence (P29274 whole entry): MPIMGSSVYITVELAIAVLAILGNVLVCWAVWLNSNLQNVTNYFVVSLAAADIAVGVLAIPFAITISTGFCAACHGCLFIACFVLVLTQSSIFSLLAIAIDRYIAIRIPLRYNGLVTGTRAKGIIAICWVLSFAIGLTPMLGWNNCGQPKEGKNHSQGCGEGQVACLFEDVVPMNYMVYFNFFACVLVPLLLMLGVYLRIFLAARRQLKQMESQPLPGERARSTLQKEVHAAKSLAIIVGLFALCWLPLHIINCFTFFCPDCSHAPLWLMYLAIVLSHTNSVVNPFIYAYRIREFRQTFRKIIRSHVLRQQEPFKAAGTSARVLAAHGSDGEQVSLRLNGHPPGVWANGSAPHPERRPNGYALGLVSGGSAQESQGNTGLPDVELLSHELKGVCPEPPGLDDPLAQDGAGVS
A general note: Displacement assays read how much labelled ligand stays bound in the presence of the test substance.

For experiment [2], the target named is T2, Adenosine receptor A2b (Homo sapiens) (UniProt P29275).
T2 sequence (whole entry): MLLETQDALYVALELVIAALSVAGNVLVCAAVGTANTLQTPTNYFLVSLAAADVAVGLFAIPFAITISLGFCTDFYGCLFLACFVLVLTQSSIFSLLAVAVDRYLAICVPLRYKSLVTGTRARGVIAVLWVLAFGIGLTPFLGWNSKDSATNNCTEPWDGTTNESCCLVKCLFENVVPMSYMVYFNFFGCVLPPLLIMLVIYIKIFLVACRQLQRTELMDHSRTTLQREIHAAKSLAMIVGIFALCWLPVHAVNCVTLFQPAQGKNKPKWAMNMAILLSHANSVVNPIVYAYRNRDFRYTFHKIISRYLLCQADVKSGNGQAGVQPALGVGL
Description: Displacement of [3H]DPCPX from human adenosine A2B receptor expressed in HEK293 cells at 10 uM after 30 mins by beta scintillation counting. An outline of the steps: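 Percent inhibition at 10 µM in HEK-293-A2B membranes (18 µg protein), pH 6.5 Tris buffer with benzamidine, bacitracin and adenosine deaminase. 35 nM [3H]DPCPX, 30 min at 25 °C, in duplicate. Nonspecific binding with 400 µM NECA.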

Experiment [3] concerns the target T3, Adenosine receptor A3 (Homo sapiens) (UniProt P0DMS8).
T3 sequence (whole entry): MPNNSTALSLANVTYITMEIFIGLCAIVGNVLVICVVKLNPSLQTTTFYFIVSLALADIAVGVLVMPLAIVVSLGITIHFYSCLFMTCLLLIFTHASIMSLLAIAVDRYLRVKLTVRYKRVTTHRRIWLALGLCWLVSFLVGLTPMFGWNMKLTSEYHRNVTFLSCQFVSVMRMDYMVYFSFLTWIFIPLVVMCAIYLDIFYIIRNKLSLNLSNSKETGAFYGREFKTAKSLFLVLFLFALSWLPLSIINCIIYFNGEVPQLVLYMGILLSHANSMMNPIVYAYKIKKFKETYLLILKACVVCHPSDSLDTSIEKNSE
Description: Displacement of [3H]NECA from human adenosine A3 receptor expressed in human HeLa cells at 10 uM after 180 mins by beta scintillation counting. An outline of the steps:
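HeLa-A3 membranes (90 µg protein) in 50 mM Tris-HCl, 1 mM EDTA, 5 mM MgCl2, 2 UI/mL adenosine deaminase, pH 7.4. Test compound at 10 µM with 30 nM [3H]NECA, 180 min at 25 °C, in triplicate. Nonspecific binding with 100 µM (R)-PIA. Percent inhibition read after GF/B filtration.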

Experiment [4] addresses T4, Adenosine receptor A1 (Homo sapiens) (UniProt P30542).
T4 sequence (whole entry): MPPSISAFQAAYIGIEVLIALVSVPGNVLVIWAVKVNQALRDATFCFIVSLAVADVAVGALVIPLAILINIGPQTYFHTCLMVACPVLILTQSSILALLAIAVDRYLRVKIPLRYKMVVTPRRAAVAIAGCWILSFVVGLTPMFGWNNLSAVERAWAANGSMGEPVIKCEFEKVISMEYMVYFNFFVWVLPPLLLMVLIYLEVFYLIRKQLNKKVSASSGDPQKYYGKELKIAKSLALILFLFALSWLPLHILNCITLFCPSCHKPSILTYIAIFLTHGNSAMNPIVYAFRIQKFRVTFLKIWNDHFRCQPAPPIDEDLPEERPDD
Description: Displacement of [3H]DPCPX from human adenosine A1 receptor expressed in CHO cells at 10 uM after 60 mins by beta scintillation counting. An outline of the steps:
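CHO-A1 membranes (15 µg protein) in Hepes/NaCl/MgCl2 buffer with adenosine deaminase, pH 7.4. Test compound at 10 µM with 2 nM [3H]DPCPX, 60 min at 25 °C, in duplicate. Nonspecific binding with 10 µM (R)-PIA. Percent inhibition read after filtration.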

Experiment [5] deals with T1, Adenosine receptor A2a. Description: Displacement of [3H]ZM241385 from human adenosine A2A receptor expressed in human HeLa cells after 30 mins by beta scintillation counting. Summed up:
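HeLa-A2A membranes (10 µg protein) in 50 mM Tris-HCl, 1 mM EDTA, 10 mM MgCl2, 2 UI/mL adenosine deaminase, pH 7.4, with 3 nM [3H]ZM241385. Nonspecific binding with 50 µM NECA. Incubated 30 min at 25 °C, in duplicate. Six concentrations (10 nM-100 µM); IC50 by nonlinear regression, converted to Ki by Cheng-Prusoff.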

In the case of `O=C(NCCCO)c1cc2ccccc2oc1=O`, the inhibition (usually the share of the control response that was lost under treatment) is 10% in experiment [1], 19% in experiment [2], 6% in experiment [3] and 24% in experiment [4].

Turning to `COc1cccc2cc(C(=O)NCC(O)CO)c(=O)oc12` (stereo not drawn), the inhibition in experiment [1] came out at 7%; in experiment [2] it was 25%; in experiment [3], 1%; in experiment [4], 14%.

For the molecule `COc1cccc2cc(C(C)=O)c(=O)oc12`, the inhibition is 1% in experiment [1], 15% in experiment [2], 1% in experiment [3] and 10% in experiment [4].

With `O=C(NCCCN1CCN(CCCNC(=O)c2cc3ccccc3oc2=O)CC1)c1cc2ccccc2oc1=O`, the inhibition in experiment [1] amounted to 1%; in experiment [2] it was 22%; in experiment [3] it was 15%; in experiment [4], 9%.

As for `COc1cccc2cc(C(=O)N[C@@H](CO)C(=O)O)c(=O)oc12`, the inhibition in experiment [1] is 6%; in experiment [2] it was 24%; in experiment [3], 3%; in experiment [4], 12%.

Consider `N=c1oc2ccc(Br)cc2cc1C(=O)NC1CCCCC1`, for which the inhibition was determined as 1% in experiment [1], 10% in experiment [2], 8% in experiment [3] and 5% in experiment [4].

Take `CCC(CO)NC(=O)c1cc2cccc(OC)c2oc1=N` (stereo not drawn): the inhibition in experiment [1] came out at 66%; in experiment [2] it was 39%; in experiment [3] it was 6%; in experiment [4], 24%.

On to `CCC(CO)NC(=O)c1cc2cc(Cl)ccc2oc1=N` (stereo not drawn), for which the inhibition in experiment [1] was 15%; in experiment [2], 9%; in experiment [3] it was 0%; in experiment [4], 7%.

On to `O=C(NC1CCCC1)c1cc2ccccc2oc1=O`, for which the inhibition is 1% in experiment [1], 18% in experiment [2], 20% in experiment [3] and 16% in experiment [4].

Consider `CCOC(CNC(=O)c1cc2cccc(OC)c2oc1=N)OCC`, for which the inhibition is above 70% in experiment [1], 51% in experiment [2], 15% in experiment [3] and 40% in experiment [4]. For the same molecule, the affinity in experiment [5], expressed as Ki, was 1580 nM.

As to `COc1cccc2cc(C(=O)NCCO)c(=O)oc12`, the inhibition in experiment [1] is 1%; in experiment [2], 7%; in experiment [3], 1%; in experiment [4], 12%.

As for `N=c1oc2ccc(Br)cc2cc1C(=O)NC1CCCC1`, the inhibition came to 5% in experiment [1], 28% in experiment [2], 0% in experiment [3] and 17% in experiment [4].

As for `COCCNC(=O)c1cc2cccc(OC)c2oc1=O`, the inhibition was determined as 65% in experiment [1], 18% in experiment [2], 0% in experiment [3] and 45% in experiment [4].

For `COc1ccc(-n2cnc(C#N)c2NC(=O)c2cc3cccc(OC)c3oc2=N)cc1`, the inhibition in experiment [1] stood at 58%; in experiment [2], 5%; in experiment [3] it was 42%; in experiment [4], 37%.

For `O=C(NCCCO)c1cc2cccc(O)c2oc1=O`, the inhibition in experiment [1] stood at 1%; in experiment [2], 24%; in experiment [3] it was 8%; in experiment [4], 18%.

In the case of `COc1cccc2cc(C(=O)Nc3c(C#N)ncn3-c3ccc(C#N)cc3)c(=N)oc12`, the inhibition in experiment [1] was 41%; in experiment [2], 10%; in experiment [3], 1%; in experiment [4], 18%.

With `COc1cc(Br)cc2cc(C(=O)NCCCO)c(=N)oc12`, the inhibition in experiment [1] is 16%; in experiment [2], 30%; in experiment [3], 23%; in experiment [4], 31%.

On to `COc1cccc2cc(C(=O)NCC(=O)O)c(=O)oc12`, for which the inhibition is 13% in experiment [1], 35% in experiment [2], 15% in experiment [3] and 27% in experiment [4].

Take `COc1cccc2cc(C(=O)Nc3c(C#N)ncn3-c3ccccc3)c(=N)oc12`: the inhibition in experiment [1] is above 70%; in experiment [2] it was 9%; in experiment [3], 40%; in experiment [4], 33%. Also, in experiment [5], the Ki (as a rule, a dissociation constant, usually derived from enzyme kinetics or from competition with a known ligand) was 1000 nM.

With `O=C(NCC(O)CO)c1cc2cc(Cl)ccc2oc1=O` (stereo not drawn), the inhibition in experiment [1] worked out at 2%; in experiment [2], 23%; in experiment [3], 1%; in experiment [4], 21%.

`N=c1oc2ccc(Br)cc2cc1C(=O)NCCCO`: the inhibition was 14% in experiment [1], 25% in experiment [2], 17% in experiment [3] and 32% in experiment [4].

For `CCC(CO)NC(=O)c1cc2cc(Br)ccc2oc1=N` (stereo not drawn), the inhibition in experiment [1] was 3%; in experiment [2], 4%; in experiment [3] it was 24%; in experiment [4], 20%.

With `N=c1oc2ccc(Br)cc2cc1C(=O)NCC(O)CO` (stereo not drawn), the inhibition amounted to 8% in experiment [1], 4% in experiment [2], 10% in experiment [3] and 11% in experiment [4].

Regarding `O=C(NCC(O)CO)c1cc2cccc(O)c2oc1=O` (stereo not drawn), the inhibition in experiment [1] amounted to 11%; in experiment [2], 29%; in experiment [3], 22%; in experiment [4], 4%.

`COCCNC(=O)c1cc2cc(Cl)ccc2oc1=N`: the inhibition in experiment [1] is 10%; in experiment [2], 9%; in experiment [3], 13%; in experiment [4], 17%.

Consider `COc1cccc2cc(C(=O)NCCO)c(=N)oc12`, for which the inhibition in experiment [1] is above 70%; in experiment [2], 65%; in experiment [3], 23%; in experiment [4], 47%. The molecule further showed a Ki in experiment [5] of 1000 nM.

Turning to `COc1cccc2cc(C(=O)NCCCO)c(=N)oc12`, the inhibition in experiment [1] was above 70%; in experiment [2], 42%; in experiment [3], 1%; in experiment [4] it was 47%. Also, the Ki in experiment [5] is 631 nM.

Turning to `N=c1oc2ccc(Br)cc2cc1C(=O)NCCO`, the inhibition in experiment [1] is 6%; in experiment [2], 15%; in experiment [3], 0%; in experiment [4] it was 26%.

Take `O=C(O)CNC(=O)c1cc2ccccc2oc1=O`: the inhibition in experiment [1] was found to be 2%; in experiment [2] it was 9%; in experiment [3], 0%; in experiment [4] it was 1%.

`COc1cccc2cc(C(=O)NC(CO)(CO)CO)c(=N)oc12`: the inhibition in experiment [1] turned out to be 24%; in experiment [2], 28%; in experiment [3] it was 18%; in experiment [4], 19%.

For the molecule `COc1cccc2c1OC(C)(O)C(C(C)=O)=C2` (stereo not drawn), the inhibition in experiment [1] came out at 10%; in experiment [2], 24%; in experiment [3], 30%; in experiment [4], 6%.

Values taken from ChEMBL document CHEMBL2040792, “New chromene scaffolds for adenosine A(2A) receptors: synthesis, pharmacology and structure-activity relationships” (Eur J Med Chem, 2012).
